Key:
[1] = Inhibition of Proteus mirabilis B4 urease activity using urea as substrate incubated for 30 mins by absorbance based assay
Outline: (§1)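 Berthelot ammonia assay with whole-cell P. mirabilis B4, grown overnight in LB at 37 °C, pelleted and resuspended in PBS (0.004 mg mL−1 in phosphate buffer). Cells incubated with compound (10-fold dilutions) and 50 mM urea for 30 min at 37 °C. Phenol/nitroprusside and NaOH/hypochlorite reagents added, 30 min at 37 °C, A636 read. Activity normalised to controls; IC50 by non-linear regression; n = 6.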

Proteus mirabilis [2] = experiment: Potency index, ratio of acetohydroxamic acid IC50 to test compound IC50 for inhibition of Proteus mirabilis B4 urease activity using urea as substrate incubated for 30 mins by absorbance based assay; outline: as §1
HepG2 [3] = experiment: Cytotoxicity against human HepG2 cells assessed as effect on cell survival at <1.25 mM measured for 24 hrs by MTT assay; type: toxicity, cell-based; settings: hepg2, 24 h, 1250 µM
Outline: (§2)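 HepG2 cells in complete DMEM at 37 °C, 5% CO2, seeded at 1 × 10^4 cells per well. Compounds diluted serially from 10 mM with 1% DMSO in DMEM; 24 h exposure. MTT (1 mg mL−1) for 60 min at 37 °C, dissolved in isopropanol, absorbance read at 590 nm (reference 620 nm). % survival relative to untreated cells; three biological repeats.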

[4] = Hemolytic activity in human erythrocytes at 0.080 to 5 mM incubated for 1 hrs by absorbance based assay; type: toxicity, cell-based; settings: erythrocyte, 5000 µM, dose 0.08-5 mM
Outline: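 Pooled heparinised whole blood from three donors; erythrocytes washed three times in saline and diluted to 1% (v/v). Incubated with compound (5–0.08 mM, serial dilution of a 10 mM stock with 1% DMSO in PBS) for 1 h at 37 °C with rotation. Saline and 1% triton as controls. Supernatant absorbance read at 404 nm; % haemolysis relative to lysed cells.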

Escherichia coli = experiment: Antibacterial activity against Escherichia coli NSM59 assessed as inhibition of bacterial growth incubated for 18 hrs by absorbance based plate reader analysis; type: functional, organism-based
Outline: (§3)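 Broth microdilution in LB: compound in sterile water with 5% (v/v) DMSO, two-fold serial dilutions; subculture at 1 × 10^6 CFU mL−1 added. 37 °C for 18 h, shaken 10 s before each OD600 reading taken at intervals. MIC read visually at 18 h and from growth curves as lowest concentration inhibiting growth. Wells with broth only and with bacteria only as controls.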

HepG2 [5] = experiment: Cytotoxicity against human HepG2 cells assessed as effect on cell survival at 10 mM measured within 24 hrs by MTT assay; type: toxicity, cell-based; settings: hepg2, 24 h, 10000 µM; outline: as §2
Proteus mirabilis [6] = experiment: Antibacterial activity against Proteus mirabilis assessed as inhibition of bacterial growth incubated for 18 hrs by absorbance based plate reader analysis; type: functional, organism-based; outline: as §3

SMILES | IC50 [1] | Ratio IC50 (Proteus mirabilis [2]) | Activity (HepG2 [3]) | Activity [4] | Activity (Escherichia coli) | Activity (HepG2 [5]) | Activity (Proteus mirabilis [6])
NC(=S)NCc1ccccc1 | 2.27 10^-5mol/dm3 | 1.61 | – | – | – | – | –
S=C(NCc1cccnc1)NCc1cccnc1 | 1.4 10^-6mol/dm3 | 26.1 | Non-toxic | Non-toxic | Moderate_effect | Toxic | Moderate_effect
CC(=O)NO [ACETOHYDROXAMIC ACID] | 3.66 10^-5mol/dm3 | – | Non-toxic | Non-toxic | Moderate_effect | Toxic | Moderate_effect
NC(=S)Nc1ccccc1 [PHENYLTHIOUREA] | 9.66 10^-6mol/dm3 | 0.002 | – | – | – | – | –
O=c1c(O)c(-c2ccc(O)c(O)c2)oc2cc(O)cc(O)c12 [QUERCETIN] | 8.66 10^-7mol/dm3 | 0.001 | – | – | – | – | –

Reference: ChEMBL document CHEMBL6083216, “Rational design and in vitro testing of new urease inhibitors to prevent urinary catheter blockage” (RSC Med Chem, 2024)
